# Reference: ChEMBL document CHEMBL1177759, “Design and synthesis of disubstituted (4-piperidinyl)-piperazine derivatives as potent acetyl-CoA carboxylase inhibitors” (Bioorg Med Chem Lett, 2010)
# Experiments:
# Acetyl-CoA carboxylase = Acetyl-CoA carboxylase (Homo sapiens, UniProt Q13085+O00763); assay: Inhibition of human ACC1/2-mediated malonyl-CoA synthesis; format: protein assay
# Method in brief: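 Partially purified human liver ACC enzymes; read-out is malonyl-CoA synthesis by ACC1/2; IC50 taken as mean of at least two independent experiments.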
# [1] = Metabolic stability in human liver microsomes assessed as compound remaining after 15 mins; format: ADME, Microsome; details: read-out: Stability
# Method in brief: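 Compound at […] incubated 15 min at 37 °C with human liver microsomes at 1 mg protein/mL. Cofactors: 1.5 mM glucose-6-phosphate, 0.16 mM NADP, 1 U/mL G6P dehydrogenase. Buffer: 250 mM phosphate, 2.4 mM MgCl2, 69 mM KCl. Parent measured by LC-MS/MS; % remaining relative to 0 min.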
# [2] = Permeability by PAMPA method; format: ADME; details: read-out: permeability
# Method in brief: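 Parallel artificial membrane permeation at pH 6.2; effective permeability Pe reported in 10^-6 cm/s.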
# [3] = Inhibition of human ACC in HepG2 cells assessed as decrease in fatty acid synthesis by [14C]acetate incorporation assay; format: cell-based
# Method in brief: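 HepG2 cells; fatty acid synthesis followed as loss of [14C]acetate incorporation into cellular lipids; IC50 derived.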
SMILES,IC50 (Acetyl-CoA carboxylase) [nM],further results
CC(=O)N1CCC(C(=O)N2CCC(N3CCN(C(=O)c4cc(-c5ccccc5)nc(-c5ccc6c(c5)c(C)cn6C)c4)CC3)CC2)CC1,127,
CC(=O)N1CCC(C(=O)N2CCC(N3CCN(C(=O)c4cc(-c5ccccc5)nc(-c5ccc6c(c5)c(C)c(C)n6C)c4)CC3)CC2)CC1,105,
CCc1c(C)[nH]c2ccc(-c3cc(C(=O)N4CCN(C5CCN(C(=O)C6CCN(C(C)=O)CC6)CC5)CC4)cc(-c4ccccc4)n3)cc12,169,
CC(=O)N1CCC(C(=O)N2CCC(N3CCN(C(=O)c4cc(-c5ccccc5)nc(-c5ccc6[nH]c(C)c(C#N)c6c5)c4)CC3)CC2)CC1,9.7,
CC(=O)N1CCC(C(=O)N2CCC(N3CCN(C(=O)c4cc(-c5ccccc5)nc(-c5ccc6[nH]c(CN(C)C)c(C)c6c5)c4)CC3)CC2)CC1,8.4,
CC(=O)N1CCC(C(=O)N2CCC(N3CCN(C(=O)c4cc(-c5ccc(C(F)(F)F)cc5)nc(-c5ccc6[nH]ccc6c5)c4)CC3)CC2)CC1,72,
CC(=O)N1CCC(C(=O)N2CCC(N3CCN(C(=O)c4cc(-c5ccc(C)c(F)c5)nc(-c5ccc6[nH]ccc6c5)c4)CC3)CC2)CC1,49,
COc1ccc(-c2cc(C(=O)N3CCN(C4CCN(C(=O)C5CCN(C(C)=O)CC5)CC4)CC3)cc(-c3ccc4[nH]ccc4c3)n2)cc1OC,30,
CC(=O)N1CCC(C(=O)N2CCC(N3CCN(C(=O)c4cc(-c5ccccc5)nc(-c5ccc6c(ccn6C)c5)c4)CC3)CC2)CC1,69,remaining at 0.25 h [1]: 85%
CC(=O)N1CCC(C(=O)N2CCC(N3CCN(C(=O)c4cc(-c5ccccc5)nc(-c5ccc6c(c5)cc(C)n6C)c4)CC3)CC2)CC1,117,
CC(=O)N1CCC(C(=O)N2CCC(N3CCN(C(=O)c4cc(-c5cccc(F)c5)nc(-c5ccc6[nH]ccc6c5)c4)CC3)CC2)CC1,33,Papp [2]: 19.9 ×10⁻⁶ cm/s
CC(=O)N1CCC(C(=O)N2CCC(N3CCN(C(=O)c4cc(-c5ccc(F)cc5)nc(-c5ccc6[nH]ccc6c5)c4)CC3)CC2)CC1,48,Papp [2]: 44.3 ×10⁻⁶ cm/s
CC(=O)N1CCC(C(=O)N2CCC(N3CCN(C(=O)c4cc(-c5cccc(C)c5)nc(-c5ccc6[nH]ccc6c5)c4)CC3)CC2)CC1,37,Papp [2]: 28.1 ×10⁻⁶ cm/s
CC(=O)N1CCC(C(=O)N2CCC(N3CCN(C(=O)c4cc(-c5ccc(C)cc5)nc(-c5ccc6[nH]ccc6c5)c4)CC3)CC2)CC1,30,Papp [2]: 39.8 ×10⁻⁶ cm/s
COc1cccc(-c2cc(C(=O)N3CCN(C4CCN(C(=O)C5CCN(C(C)=O)CC5)CC4)CC3)cc(-c3ccc4[nH]ccc4c3)n2)c1,32,
COc1ccc(-c2cc(C(=O)N3CCN(C4CCN(C(=O)C5CCN(C(C)=O)CC5)CC4)CC3)cc(-c3ccc4[nH]ccc4c3)n2)cc1,21,Papp [2]: 21.5 ×10⁻⁶ cm/s
CC(=O)N1CCC(C(=O)N2CCC(N3CCN(C(=O)c4cc(-c5cccc(C(F)(F)F)c5)nc(-c5ccc6[nH]ccc6c5)c4)CC3)CC2)CC1,100,
CC(=O)N1CCC(C(=O)N2CCC(N3CCN(C(=O)c4cc(-c5ccccc5)nc(-c5ccc(C(N)=O)cc5)c4)CC3)CC2)CC1,80,
CC(=O)N1CCC(C(=O)N2CCC(N3CCN(C(=O)c4cc(-c5ccccc5)nc(-c5ccc(CCO)cc5)c4)CC3)CC2)CC1,27,IC50 [3]: 1620 nM
CC(=O)N1CCC(C(=O)N2CCC(N3CCN(C(=O)c4cc(-c5ccccc5)nc(-c5ccc(CC(=O)O)cc5)c4)CC3)CC2)CC1,75,
CC(=O)N1CCC(C(=O)N2CCC(N3CCN(C(=O)c4cc(-c5ccccc5)nc(-c5ccc(OCCO)cc5)c4)CC3)CC2)CC1,47,
CC(=O)N1CCC(C(=O)N2CCC(N3CCN(C(=O)c4cc(-c5ccccc5)nc(-c5ccc(CCCO)cc5)c4)CC3)CC2)CC1,70,
CC(=O)N1CCC(C(=O)N2CCC(N3CCN(C(=O)c4cc(-c5ccccc5)nc(-c5ccc(CO)cc5)c4)CC3)CC2)CC1,42,

# More lines, main results first:
IC50 (Acetyl-CoA carboxylase) [nM],SMILES,further results
33,CC(=O)N1CCC(C(=O)N2CCC(N3CCN(C(=O)c4cc(-c5ccccc5)nc(-c5ccc6[nH]c(C)c(C)c6c5)c4)CC3)CC2)CC1,remaining at 0.25 h [1]: 99%
59,CC(=O)N1CCC(C(=O)N2CCC(N3CCN(C(=O)c4cc(-c5ccccc5)nc(-c5ccc6[nH]c(C)cc6c5)c4)CC3)CC2)CC1,
36,CC(=O)N1CCC(C(=O)N2CCC(N3CCN(C(=O)c4cc(-c5ccccc5)nc(-c5ccc6[nH]cc(C)c6c5)c4)CC3)CC2)CC1,remaining at 0.25 h [1]: 72%
57,CC(=O)N1CCC(C(=O)N2CCC(N3CCN(C(=O)c4cc(-c5ccccc5)nc(-c5ccc6cn[nH]c6c5)c4)CC3)CC2)CC1,
54,CC(=O)N1CCC(C(=O)N2CCC(N3CCN(C(=O)c4cc(-c5ccccc5)nc(-c5ccc6c(c5)CC(=O)N6)c4)CC3)CC2)CC1,
55,CC(=O)N1CCC(C(=O)N2CCC(N3CCN(C(=O)c4cc(-c5ccccc5)nc(-c5ccc6[nH]ccc6c5)c4)CC3)CC2)CC1,remaining at 0.25 h [1]: 64%; Papp [2]: 46.5 ×10⁻⁶ cm/s
47,CC(=O)N1CCC(C(=O)N2CCC(N3CCN(C(=O)c4cc(-c5ccccc5)nc(-c5ccc6cc[nH]c6c5)c4)CC3)CC2)CC1,
42,CC(=O)N1CCC(C(=O)N2CCC(N3CCN(C(=O)c4cc(-c5ccccc5)nc(-c5ccc6[nH]ncc6c5)c4)CC3)CC2)CC1,
47,CC(=O)N1CCC(C(=O)N2CCC(N3CCN(C(=O)c4cc(-c5ccccc5)nc(-c5ccc(O)cc5)c4)CC3)CC2)CC1,
47,CC(=O)N1CCC(C(=O)N2CCC(N3CCN(C(=O)c4cc(-c5ccccc5)nc(-c5cccc(CO)c5)c4)CC3)CC2)CC1,
